According to ChEMBL document CHEMBL1124328, “Hypoxia-selective antitumor agents. 1. Relationships between structure, redox properties and hypoxia-selective cytotoxicity for 4-substituted derivatives of nitracrine” (J Med Chem, 1989):

Experiments:
[1] = Relative lipophilicity of the compound; assay type: physicochemical; details: octanol/water
[2] = Dissociation constant of the compound; assay type: physicochemical
[3] = Ratio of cytotoxicity determined in air to that of cytotoxicity determined in N2 was measured under aerobic conditions to hypoxic conditions by the clonogenic assay against Chinese hamster ovary (subline AA8) cells; assay type: cell-based, Cricetulus griseus; details: subline AA8 (CHO-AA8)
Summary of the method: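 Clonogenic survival of plateau-phase AA8 cells in stirred suspension at 37 °C. Cells and drug were pre-gassed separately for 45 min with 5% CO₂ in air or in N₂, then mixed using a gas-purged syringe. Plating efficiency was sampled over up to 3 h. Drug levels were chosen to give similar killing rates under both gases. Ratio = CT₁₀(air)/CT₁₀(N₂), where CT₁₀ is concentration × time for 10% survival.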

[4] = test system: Nucleic Acid; experiment: Logarithm of association constant for binding to poly[d(A-T)], determined by ethidium displacement; assay type: nucleic-acid assay
Summary of the method: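 Ethidium displacement assay with poly[d(A-T)], giving log association constant. No quenching corrections were applied.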

[5] = Cytotoxicity was measured under aerobic conditions by the clonogenic assay against Chinese hamster ovary (subline AA8) cells; assay type: cell-based, Cricetulus griseus; parameters: unit not given here
Summary of the method: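 CHO AA8 cells were grown in alpha MEM with 10% FCS, then taken to unfed plateau phase in spinner flasks (1.0–1.3 × 10⁶ cells/mL). Cells were resuspended in 5% FCS medium, and cells and drug were pre-equilibrated separately for 45 min at 37 °C under flowing 5% CO₂ in air. Exposure was as stirred suspension for up to 3 h, with plating efficiency sampled over time. CT₁₀ is the concentration × time giving 10% survival.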

[6] = Equilibrium constant measured by the pulse radiolysis at pH 7; assay type: ADME
Summary of the method: (§1)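 Pulse radiolysis on a 1.8 MV linac (ca. 3 Gy in 0.2 μs) of solutions at 21 °C in a 2-cm pathlength cell, buffered at pH 7 with 2 mM sodium phosphate. Dose was set by aerated 10 mM KSCN absorbance at 472 nm. The equilibrium constant K for ArNO₂/ArNO₂•⁻ versus benzylviologen came from radical ratios over various substrate concentrations. E(1) was derived from K relative to E(BV²⁺/BV•⁺).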

[7] = Compound''s one-electron reduction potential (E(1)) has been measured by radiolysis at pH 7; summary of the method: as §1
[8] = Compound's one-electron reduction potential (E(1)) has been measured by radiolysis at pK1
Summary of the method: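 Calculated from E(1) measured at pH 7 using the paper's pH-dependence expression. Side-chain pKa values (pK2, pKr2) were assumed equal for all derivatives, and the acridine radical pKa was assumed 4.3 pH units above pK1.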

[9] = Dissociation constant was determined; assay type: physicochemical

SMILES	Rm [1]	pKa [2]	selectivity ratio [3]	Log Ke [4]	CT10 [5]	K [6]	Log K [4]	E [7]	E [8]	pKa [9]
CN(C)CCCNc1c2ccccc2nc2c(N(CCO)CCO)ccc([N+](=O)[O-])c12	-0.74	6.53	6	6.73 M-1	540					
CN(C)CCCNc1c2ccccc2nc2cccc([N+](=O)[O-])c12 [NITRACRINE]	-0.85	6.21	9.9		0.47	18 M⁻¹	6.92 M-1	-303 mV	-270 mV	
CN(C)CCCNc1c2ccccc2nc2c(F)ccc([N+](=O)[O-])c12	-0.46	5.41	5.3		2	2.4 M⁻¹	6.15 M-1	-354 mV	-277 mV	
CC(=O)OCCN(CCOC(C)=O)c1ccc([N+](=O)[O-])c2c(NCCCN(C)C)c3ccccc3nc12	-0.29	6.2	11.5		575	11.7 M⁻¹	6.5 M-1	-314 mV	-280 mV	
COC(=O)c1ccc([N+](=O)[O-])c2c(NCCCN(C)C)c3ccccc3nc12			0.32		8	175 M⁻¹	6.06 M-1	-244 mV	-164 mV	5.35
Cc1ccc([N+](=O)[O-])c2c(NCCCN(C)C)c3ccccc3nc12	-0.76	6.29	10		2	8.8 M⁻¹	7.23 M-1	-321 mV	-292 mV	
CN(C)CCCNc1c2ccccc2nc2c(N(C)C)ccc([N+](=O)[O-])c12	-0.63	6.47	16		720	5.3 M⁻¹	7.11 M-1	-334 mV	-314 mV	
CN(C)CCCNc1c2ccccc2nc2c(Cl)ccc([N+](=O)[O-])c12	-0.25	5	13.6		0.68	7 M⁻¹	5.95 M-1	-325 mV	-225 mV	
COc1ccc([N+](=O)[O-])c2c(NCCCN(C)C)c3ccccc3nc12	-0.88	6.61	16		22	1.9 M⁻¹	6.76 M-1	-361 mV	-346 mV	
